Activity, EC50 and logD data for 23 compounds are collected here from ChEMBL document CHEMBL3627655, “Design, synthesis and biological activity of phenoxyacetic acid derivatives as novel free fatty acid receptor 1 agonists” (Bioorg Med Chem, 2015).

Activity calls are given as the source filed them. No cut-off for these calls is given here.

The target in data set [1] is T1, Free fatty acid receptor 1 (Homo sapiens, UniProt O14842). Briefly: Agonist activity at human FFA1 receptor expressed in CHO cells assessed as increase in intracellular calcium flux at 100 nM by FLIPR assay relative to control. It counts as functional, cell-based. A digest of the protocol:
(§1)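 CHO cells stably expressing human FFA1 (NM_005303), seeded at 15 K cells/well and grown 16 h at 37 °C, 5% CO2. Calcium flux read by FLIPR Tetra. Response = (A−B)/(C−B)×100, with B vehicle and C 10 μM γ-linolenic acid. Mean of three independent experiments.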

The target of data set [2] is T1, Free fatty acid receptor 1. Briefly: Agonist activity at human FFA1 receptor expressed in CHO cells assessed as increase in intracellular calcium flux by FLIPR assay. It counts as functional, cell-based. Summed up:
as §1

Data set [3] is described as follows: 1-octanol-phosphate buffer partition coefficient, log D of the compound at 100 uM at pH 7.4 after 24 hrs by shake-flask method. It counts as physicochemical. A digest of the protocol:
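Test compound at 100 μM final (from 10 mM DMSO stock) in 0.01 M phosphate buffer pH 7.4 and 1-octanol, shaken 700 rpm for 24 h, phases left 1 h to separate. Each phase analysed by HPLC in duplicate at 254 nm. LogD is the octanol/buffer peak-area ratio, corrected with two calibration points per compound per solvent. Three independent experiments.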

The test system of data set [4] is Mus musculus. Briefly: Antidiabetic activity in po dosed overnight fasted ICR mouse assessed as decrease in blood glucose level administered glucose 30 mins post compound treatment measured at 15 to 120 mins by OGTT. Type of data set: functional, organism-based. Summed up: (§2)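 Male ICR mice, 10 weeks old, fasted 12 h and randomized (n = 6). Compound given orally at 10, 20 or 40 mg/kg in 0.5% CMC, with 30% glucose (3 g/kg) orally 30 min later. Tail blood glucose measured by test strips at −30, 0, 15, 30, 45, 60 and 120 min. Student's t test vs vehicle.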

Data set [5] relates to Mus musculus. Briefly: Antidiabetic activity in overnight fasted STZ-induced type 2 diabetic C57BL/6 mouse model assessed as decrease in blood glucose level at 20 mg/kg, po administered glucose 30 mins post compound treatment measured at 15 to 120 mins by OGTT. It counts as functional, organism-based. A digest of the protocol: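 Male C57BL/6 mice on 45% fat diet for 4 weeks, then STZ 80 mg/kg ip, then high-fat diet 4 more weeks. Mice with fasting glucose ≥11.1 mmol/L were used, fasted 12 h (n = 6). Oral dose in 0.5% CMC, with 20% glucose (2 g/kg) orally 30 min later. Strip glucose read at −30, 0, 15, 30, 45, 60 and 120 min.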

The subject of data set [6] is Mus musculus. Briefly: Toxicity in overnight fasted ICR mouse assessed as hypoglycemia at 40 mg/kg, po measured at 30 to 180 mins. The conditions noted are these: in vivo. It counts as organism-based. A digest of the protocol: (§3)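 Male ICR mice, 10 weeks old, fasted overnight, in 3 groups (n = 6). Single oral dose in 0.5% CMC. Tail-vein blood glucose measured by strips at 0, 30, 60, 90, 120 and 180 min. Mean ± SEM, Student's t test.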

The test system of data set [7] is Mus musculus. Briefly: Toxicity in overnight fasted ICR mouse assessed as hypoglycemia at 15 mg/kg, po measured at 30 to 180 mins. It counts as organism-based. The conditions noted are these: in vivo. A digest of the protocol: as §3
Data set [8] deals with Mus musculus. Briefly: Antidiabetic activity in overnight fasted ICR mouse assessed as decrease in blood glucose level at 20 mg/kg, po administered glucose 30 mins post compound treatment measured at 15 to 120 mins by OGTT. Type of data set: functional, organism-based. A digest of the protocol:
as §2

T1 sequence (O14842 whole entry): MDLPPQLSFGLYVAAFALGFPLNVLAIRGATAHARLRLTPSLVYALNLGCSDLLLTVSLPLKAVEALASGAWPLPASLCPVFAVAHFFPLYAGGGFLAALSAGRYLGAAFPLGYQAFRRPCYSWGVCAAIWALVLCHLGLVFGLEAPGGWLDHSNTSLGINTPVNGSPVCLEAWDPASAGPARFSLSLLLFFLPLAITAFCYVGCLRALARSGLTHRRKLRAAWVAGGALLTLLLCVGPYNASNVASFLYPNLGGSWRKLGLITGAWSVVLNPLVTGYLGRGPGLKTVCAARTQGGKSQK

As for `Cc1cc(O)cc(C)c1-c1cccc(COc2ccc(OCC(=O)O)c(F)c2)c1`, the Activity in data set [1] was determined as 44.3%. Further, the EC50 in data set [2] was 110 nM. In data set [3], this compound returned a logD at 24 h, 100 µM of 2.37. For the compound `COCCCOc1cc(C)c(-c2cccc(COc3ccc(OCC(=O)O)c(F)c3)c2)c(C)c1`, the Activity in data set [1] turned out to be 38%.

`Cc1cc(OCCCS(C)(=O)=O)cc(C)c1-c1cccc(COc2ccc(N(CC(=O)O)C(=O)c3ccoc3)cc2)c1`: the Activity in data set [1] came to 28.9%.

In the case of `Cc1cc(OCCCS(C)(=O)=O)ccc1-c1cccc(COc2ccc(OCC(=O)O)c(F)c2)c1`, the Activity in data set [1] was 61.3%; in the data set with Mus musculus [4] it was “Dose-dependent effect”; with Mus musculus [6] it was “Non-toxic”. In addition, the EC50 in data set [2] was 43.6 nM. In data set [3], this compound gave a logD at 24 h, 100 µM of 1.63. The outcome with Mus musculus [5] was Active.

On to `Cc1cc(OCCOCc2ccccc2)cc(C)c1-c1cccc(COc2ccc(OCC(=O)O)c(F)c2)c1`, for which the Activity in data set [1] was found to be 23.6%.

Consider `CCCOc1cc(C)c(-c2cccc(COc3ccc(OCC(=O)O)c(F)c3)c2)c(C)c1`, for which the Activity in data set [1] came out at 47.9%. In addition, in data set [2], the EC50 was 106 nM. In data set [3], this compound came in with a logD at 24 h, 100 µM of 3.64. On to `Cc1cc(OCC(=O)N(C)C)cc(C)c1-c1cccc(COc2ccc(OCC(=O)O)c(F)c2)c1`, for which, in data set [1], the Activity came to 13.5%.

Consider `Cc1cc(OC(C)C)cc(C)c1-c1cccc(COc2ccc(OCC(=O)O)c(F)c2)c1`, for which the Activity in data set [1] turned out to be 36.9%. Turning to `Cc1cc(OCCCO)cc(C)c1-c1cccc(COc2ccc(OCC(=O)O)c(F)c2)c1`, the Activity in data set [1] came to 44.4%. In addition, the EC50 in data set [2] was 110 nM. The logD at 24 h, 100 µM in data set [3] amounted to 2.73. Consider `Cc1cc(OCC(C)C)cc(C)c1-c1cccc(COc2ccc(OCC(=O)O)c(F)c2)c1`, for which, in data set [1], the Activity worked out at 35.2%. The same measure, in the same setting: the figure for `Cc1cc(OCc2ccccc2)cc(C)c1-c1cccc(COc2ccc(OCC(=O)O)c(F)c2)c1` is 26.4%. Take `COCCOc1cc(C)c(-c2cccc(COc3ccc(OCC(=O)O)c(F)c3)c2)c(C)c1`: the Activity in data set [1] was 48.7%. Besides, the EC50 in data set [2] worked out at 104 nM. Besides, the logD at 24 h, 100 µM in data set [3] is 3.15.

For `COc1cc(C)c(-c2cccc(COc3ccc(OCC(=O)O)c(F)c3)c2)c(C)c1`, the Activity in data set [1] came to 58.4%. Moreover, the concentration giving a half-maximal response (EC50) in data set [2] came to 49.7 nM. Also, in data set [3], the logD at 24 h, 100 µM was determined as 3.2. With `COc1ccc(Cl)cc1C(=O)NCCc1ccc(S(=O)(=O)NC(=O)NC2CCCCC2)cc1` [GLYBURIDE], the Activity result with Mus musculus [7] was “Toxic”.

Take `CCCCOc1cc(C)c(-c2cccc(COc3ccc(OCC(=O)O)c(F)c3)c2)c(C)c1`: the Activity in data set [1] is 41.6%. Same read-out and setting: then `CC(=O)N(CC(=O)O)c1ccc(OCc2cccc(-c3c(C)cc(OCCCS(C)(=O)=O)cc3C)c2)cc1`, with 36.3%. On the same count and under the same terms, then `Cc1cc(OCCCS(C)(=O)=O)cc(C)c1-c1cccc(COc2ccc(N(CC(=O)O)C(=O)c3ccccc3)cc2)c1`, with 23.5%; and `Cc1cc(OCc2cccc(-c3c(C)cc(OCCCS(C)(=O)=O)cc3C)c2)ccc1N(CC(=O)O)C(=O)c1ccccc1`, with 2.57%. In the case of `Cc1cc(OCCCS(C)(=O)=O)cc(C)c1-c1cccc(COc2ccc(OCC(=O)O)c(F)c2)c1`, the logD at 24 h, 100 µM in data set [3] stood at 1.81. In data set [3], `Cc1cc(OCCCS(C)(=O)=O)cc(C)c1-c1cccc(COc2ccc3c(c2)OC[C@H]3CC(=O)O)c1` registered a logD at 24 h, 100 µM of 2.43. Moreover, the result in the data set on Mus musculus [8] and in the data set on Mus musculus [5] was Active. In the case of `Cc1cc(OCC(=O)N2CCOCC2)cc(C)c1-c1cccc(COc2ccc(OCC(=O)O)c(F)c2)c1`, the Activity in data set [1] is 18.4%. Regarding `CCOc1cc(C)c(-c2cccc(COc3ccc(OCC(=O)O)c(F)c3)c2)c(C)c1`, the Activity in data set [1] was found to be 53.1%. Further, the EC50 in data set [2] came to 65.9 nM. The same compound gave a logD at 24 h, 100 µM in data set [3] of 3.48.

On to `CC(=O)N(CC(=O)O)c1ccc(OCc2cccc(-c3c(C)cc(OCCCS(C)(=O)=O)cc3C)c2)cc1C`, for which the Activity in data set [1] came to 18.4%.
